In the library only some 1.3% were active in any assay of this set; here they are far more common.
PfG6PD inh: PfG6PD enzyme inhibitors, primary screen, biochemical, fluorescence intensity, uHTS | glucose-6-phosphate dehydrogenase-6-phosphogluconolactonase (Plasmodium falciparum 3D7) | PfGluPho enzyme, NADPH resazurin-diaphorase fluorescence | inhibition, % at 20 µM | actives 0.78% (n = 350,000);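 active means inhibition reaching at least a set limit at 20 µM in the primary screen, cut at about 59% in these data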
HKDC1 inh: HKDC1 hexokinase inhibitors, primary screen, biochemical, fluorescence, uHTS; Q2TB90; recombinant HKDC1, G6PDH/diaphorase resazurin coupled fluorescence; inhibition, % at 20 µM; actives 0.16% (n = 340,000);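 active means inhibition above about 35% when tested at 20 µM, limit read from the data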
Target sequence (Q2TB90 whole entry, looked up): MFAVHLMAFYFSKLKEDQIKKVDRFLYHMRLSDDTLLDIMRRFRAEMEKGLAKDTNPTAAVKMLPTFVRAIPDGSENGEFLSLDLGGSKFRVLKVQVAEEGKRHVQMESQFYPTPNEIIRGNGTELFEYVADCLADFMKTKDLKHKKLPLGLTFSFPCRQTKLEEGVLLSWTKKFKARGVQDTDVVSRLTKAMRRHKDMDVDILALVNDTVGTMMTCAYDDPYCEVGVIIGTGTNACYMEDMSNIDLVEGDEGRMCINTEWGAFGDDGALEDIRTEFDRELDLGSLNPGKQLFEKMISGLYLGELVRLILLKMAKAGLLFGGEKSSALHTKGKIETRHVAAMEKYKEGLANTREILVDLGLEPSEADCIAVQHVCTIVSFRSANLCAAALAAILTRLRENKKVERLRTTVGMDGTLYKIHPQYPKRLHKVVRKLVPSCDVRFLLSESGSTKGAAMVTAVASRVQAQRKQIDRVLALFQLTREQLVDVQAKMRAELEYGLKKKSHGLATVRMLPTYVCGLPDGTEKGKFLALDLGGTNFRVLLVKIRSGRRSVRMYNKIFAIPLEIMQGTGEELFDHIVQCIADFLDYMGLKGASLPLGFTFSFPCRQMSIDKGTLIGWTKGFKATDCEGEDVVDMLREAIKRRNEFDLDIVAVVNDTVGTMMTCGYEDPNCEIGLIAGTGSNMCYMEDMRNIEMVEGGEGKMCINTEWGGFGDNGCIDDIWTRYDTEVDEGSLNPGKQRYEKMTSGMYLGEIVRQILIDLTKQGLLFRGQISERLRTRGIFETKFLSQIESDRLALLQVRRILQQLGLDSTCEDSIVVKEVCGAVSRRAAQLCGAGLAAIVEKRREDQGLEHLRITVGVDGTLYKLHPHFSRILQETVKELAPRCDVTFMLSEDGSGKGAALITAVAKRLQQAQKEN
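Incubation: 90 min at room temperature in dark / Material: recombinant HKDC1 (HK5) hexokinase enzyme, produced in-house / Quantity: enzyme 5 µg/mL final / Compound: one dose of 20 µM, 1% DMSO / Reagent: glucose and ATP substrates / Buffer or medium: Tris pH 8.0 buffer with MgCl2, Tween-20, BSA, BME / Technique: resorufin fluorescence at 613 nm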
Diaph inh CS: diaphorase inhibitors and chemical oxidizers, primary screen, counter-screen for diaphorase-coupled primary assays, biochemical, uHTS, resorufin fluorescence. inhibition, % at 20 µM. AID 1217, 2008. diaphorase resazurin-to-resorufin fluorescence, NADH, 16 min; bacterial (C. kluyveri) enzyme, not human. actives 0.69% (n = 190,000);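 active means primary screen inhibition at 20 µM above a set limit, cut at about 50% in these data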
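Benchmarks: positive control wells lacking NADH, neutral wells with DMSO only. System: bacterial diaphorase enzyme (C. kluyveri). Input: 0.14 U/mL diaphorase, enzyme working solution. Detection: resorufin fluorescence, excitation 544 nm, emission 590 nm. Times: 16-min room-temperature incubation before reading.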
G6PDH CS: L. mesenteroides G6PDH inhibitors, counter-screen for G6PDH-coupled screening assays, biochemical, Leuconostoc mesenteroides enzyme; Purified L. mesenteroides G6PDH, diaphorase/resazurin coupled fluorescence, 45 min; inhibition, % at 5 µM; actives 0.12% (n = 200,000); AID 1020, 2008; in the data active means inhibition above about 50%
PfGluPho conf: PfG6PD inhibitors, hit retest, confirmation, biochemical, fluorescence intensity, single concentration; shares compounds with PfG6PD inh; AID 504753, 2011; recombinant PfGluPho, NADPH-diaphorase-resazurin fluorescence; inhibition, % at 20 µM; actives 34% (n = 2,400);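 active means inhibition of at least 50% at 20 µM in any single replicate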
Diaphorase 10uM: diaphorase inhibitors and chemical oxidizers, confirmation, counter-screen for P. falciparum G6PD inhibitor project, biochemical, fluorescence intensity, 10 µM NADPH. inhibition, % at 20 µM. shares compounds with PfG6PD inh. AID 504862, 2011. diaphorase-coupled resazurin reduction, NADPH 10 uM. actives 39% (n = 820);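 active means average inhibition reaching 50% or more with the compound at 20 µM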;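 further: resorufin red fluorescence formed as diaphorase reduces resazurin using NADPH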
Diaph ctr 30uM: diaphorase inhibitors and chemical oxidizers, confirmation, counter-screen for P. falciparum G6PD inhibitor project, biochemical, fluorescence intensity, 30 µM NADPH | shares compounds with PfG6PD inh | Diaphorase/resazurin coupled assay, resorufin fluorescence | inhibition, % at 20 µM | actives 29% (n = 820) | AID 504863, 2011;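 active means inhibition averaging 50% or more, tested at 20 µM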
Large screens that a line does not name were inactive (follow-up assays come after a bar, where shown).

COc1cc(/C=C/C(=O)Nc2nnc(CC(C)C)s2)cc(OC)c1OC	none
C[C@H](CO)N1C[C@H](C)[C@@H](CN(C)S(C)(=O)=O)Oc2ccc(NC(=O)NC3CCCCC3)cc2C1=O	none (no result: Diaph inh CS, G6PDH CS)
Cc1cc(C)nc(NNS(=O)(=O)c2ccc(F)c(Cl)c2)n1	none (no result: Diaph inh CS, G6PDH CS)
CCOC(=O)C(C)NC(=O)CCc1nnc2ccc(N3CCC(C)CC3)nn12 (configuration not stated)	none (no result: Diaph inh CS, G6PDH CS)
Clc1ccc(Nc2ncnc3c2cnn3-c2ccccc2)cc1	PfG6PD inh 111 | PfGluPho conf inactive
COc1c2ccoc2c(OCC=C(C)C)c2oc(=O)ccc12	PfG6PD inh 67.8 | PfGluPho conf 54.2 | Diaphorase 10uM inactive | Diaph ctr 30uM inactive
Cc1cc(C)c(C#N)c(SCc2[nH]nc3c2C(c2ccc(F)cc2)C(C#N)=C(N)O3)n1 (configuration not stated)	none
O=C(N/N=C/c1cccc2ccccc12)c1ccccc1Cl	PfG6PD inh 83 (no result: Diaph inh CS, G6PDH CS) | PfGluPho conf inactive
Cc1ccc(S(=O)(=O)c2ccc([N+](=O)[O-])o2)cc1	none (no result: Diaph inh CS, G6PDH CS)
Cc1[nH]n(-c2ccccc2)c(=S)c1C=NCCCN=Cc1c(C)[nH]n(-c2ccccc2)c1=S	PfG6PD inh 61.9 | PfGluPho conf inactive
[O-][n+]1cccc2c(Br)cc(Br)c(O)c21	none
CC(=O)Oc1cc2c3c(c1)/C(=C1/SC(=S)NC1=O)C(=O)N3C(C)(C)C=C2C	PfG6PD inh 80 (no result: Diaph inh CS, G6PDH CS) | PfGluPho conf inactive
NS(=O)(=O)c1ccc(N/N=C/c2ccc(O)cc2O)c([N+](=O)[O-])c1	none (no result: Diaph inh CS, G6PDH CS)
CCOc1ccc(Nc2nc3cc(S(=O)(=O)N(CC)CC)ccc3o2)cc1	PfG6PD inh 62.5 | PfGluPho conf inactive
COc1ccc2ccccc2c1-c1sc(Nc2ccccc2)n[n+]1-c1ccc(F)cc1	PfG6PD inh 99 (no result: Diaph inh CS, G6PDH CS) | PfGluPho conf 79 | Diaphorase 10uM 75 | Diaph ctr 30uM 59
CCN(CC)CC(C)(C)C(=O)/C=C/c1ccc(/C=C/C(=O)C(C)(C)CN(CC)CC)cc1	PfG6PD inh 64 (no result: Diaph inh CS, G6PDH CS) | PfGluPho conf inactive
O=C(NC(=S)Nc1ccccc1)c1cncc(C#Cc2ccccc2)c1	none (no result: Diaph inh CS, G6PDH CS)
O=[N+]([O-])c1cnc(Sc2ccncn2)c([N+](=O)[O-])c1	PfG6PD inh 80 (no result: HKDC1 inh, Diaph inh CS, G6PDH CS) | PfGluPho conf 59 | Diaphorase 10uM inactive | Diaph ctr 30uM inactive
C#CCOCCOCCOCCNc1nc(N2CCN(C(=O)CCCCCCCCCCNC(=O)Cn3cc(CCCCCN)nn3)CC2)nc(N2CCN(C(=O)CCCCCCCCCCNC(=O)[C@H](CO)n3cc(CCCCCN)nn3)CC2)n1	PfG6PD inh 62 (no result: Diaph inh CS, G6PDH CS) | PfGluPho conf inactive
O=C1Nc2ccccc2C(=O)C1(Cl)Cc1ccccc1 (configuration not stated)	PfG6PD inh 70 | PfGluPho conf 66 | Diaphorase 10uM inactive | Diaph ctr 30uM inactive
CCOC(=O)c1sc(NC(=O)C(C)C)c(C#N)c1C	PfG6PD inh 68 | PfGluPho conf inactive
CN(C(=O)c1cccc(NC(=O)Cc2ccc(NC(=O)C3CCCN(C(=O)C4CCC4)C3)cc2)c1)C1CCC1 (configuration not stated)	none (no result: Diaph inh CS, G6PDH CS)
Cc1cc(SCC(=O)N/N=C/c2ccco2)nc2ccccc12	PfG6PD inh 80 | PfGluPho conf 52 | Diaphorase 10uM 58 | Diaph ctr 30uM inactive
O=C(Nc1ccccn1)N1CCOCC1	none
O=C(CN(Cc1ccco1)C(=O)c1ccccc1)Nc1ccc(Cl)c(Cl)c1	PfG6PD inh 62.3 | PfGluPho conf inactive
COc1ccccc1NC(=O)Nc1nn(C)c2cccc(N(C)C)c12	PfG6PD inh 64.1 (no result: Diaph inh CS, G6PDH CS) | PfGluPho conf inactive
Cc1cccn2c(=O)c3cc(C(=O)NC(C)C)c(=N)n(Cc4ccncc4)c3nc12	PfG6PD inh 73 | PfGluPho conf inactive
COC(=O)c1cc(C)[nH]c2c(C)cc3nc4ccccc4c3c12	PfG6PD inh 71 (no result: Diaph inh CS, G6PDH CS) | PfGluPho conf inactive
COc1ccc(Nc2ccc(OC)cc2)cc1	PfG6PD inh 63.8 (no result: Diaph inh CS, G6PDH CS) | PfGluPho conf inactive
Oc1ccccc1CNc1cnc2ccccc2c1	none
CC(C)(C)c1ccc(S(=O)(=O)/N=C2\C=C(NS(=O)(=O)c3ccccc3)C(=O)c3ccccc32)cc1	none (no result: Diaph inh CS, G6PDH CS)
Brc1ccc(C2C3=C(Nc4ncnn42)c2ccccc2OC3c2ccncc2)cc1 (configuration not stated)	PfG6PD inh 83.0 | PfGluPho conf 53.7 | Diaphorase 10uM 51.6 | Diaph ctr 30uM 57.4
COc1ccc(Nc2cc(C)c3ccccc3n2)cc1	PfG6PD inh 65.6 | PfGluPho conf inactive
COCCN(C(=O)c1ccc(COc2ccccc2)o1)c1c(N)n(CC(C)C)c(=O)[nH]c1=O	none (no result: Diaph inh CS, G6PDH CS)
COc1ccc(S(=O)(=O)N(C)C)cc1NC(=O)Cc1ccc(S(=O)(=O)N2CCOCC2)s1	none (no result: Diaph inh CS, G6PDH CS)
Cc1ccc(C)c(N2CCN(C(=O)c3ccc(Cl)c(NC4=NC5CS(=O)(=O)CC5S4)c3)CC2)c1 (configuration not stated)	none (no result: Diaph inh CS, G6PDH CS)
Cn1c2ccccc2c(=O)c2cc(C#Cc3ccc(N)cc3)ccc21	PfG6PD inh 79 (no result: Diaph inh CS, G6PDH CS) | PfGluPho conf inactive
CC1CCCC2(C1)NC(=S)c1c(sc3c1CCCC3)N2 (configuration not stated)	PfG6PD inh 64 | PfGluPho conf inactive
CCCn1c(SCC(=O)N(C)C2CCCCC2)n[nH]c1=O	none (no result: HKDC1 inh, Diaph inh CS, G6PDH CS)
C#CCOCCOCCOCCNc1nc(N2CCN(C(=O)CCCCCCCCCCNC(=O)Cn3cc(C[C@@H](C)O)nn3)CC2)nc(N2CCN(C(=O)CCCCCCCCCCNC(=O)[C@H](CCCCN)n3cc(C[C@@H](C)CC)nn3)CC2)n1	none (no result: Diaph inh CS, G6PDH CS)
Cc1cc(Cn2nc(C(=O)NCc3cccc(C(F)(F)F)c3)cc2-c2ccccc2)on1	none (no result: Diaph inh CS, G6PDH CS)
C[C@H](NC(=O)c1ncn2c1C(=O)NC[C@@H]2C)c1ccccc1	none (no result: HKDC1 inh, Diaph inh CS, G6PDH CS)
Oc1c(Cl)cc(Cl)c2cccnc12	none
COc1cccc(C2=Nc3cccc4cccc(c34)N2)c1	PfG6PD inh 73.1 | PfGluPho conf inactive

Bioassay records (PubChem BioAssay)
